According to ChEMBL document CHEMBL1781905, “Discovery and optimization of N-acyl and N-aroylpyrazolines as B-Raf kinase inhibitors” (Bioorg Med Chem Lett, 2010):
pIC50: −log10 of the molar value.

Legend:
[1] = target: T1, Serine/threonine-protein kinase B-raf (Homo sapiens, UniProt P15056, V600E); experiment: Inhibition of B-Raf V600E mutant-mediated ERK phosphorylation in human A375 cells after 3 hrs by immunoblotting method; format: cell-based, A-375; conditions: in the assay text read “whole cell ELISA” for “immunoblotting method”
T1 sequence (P15056 2-766 V600E limits assumed): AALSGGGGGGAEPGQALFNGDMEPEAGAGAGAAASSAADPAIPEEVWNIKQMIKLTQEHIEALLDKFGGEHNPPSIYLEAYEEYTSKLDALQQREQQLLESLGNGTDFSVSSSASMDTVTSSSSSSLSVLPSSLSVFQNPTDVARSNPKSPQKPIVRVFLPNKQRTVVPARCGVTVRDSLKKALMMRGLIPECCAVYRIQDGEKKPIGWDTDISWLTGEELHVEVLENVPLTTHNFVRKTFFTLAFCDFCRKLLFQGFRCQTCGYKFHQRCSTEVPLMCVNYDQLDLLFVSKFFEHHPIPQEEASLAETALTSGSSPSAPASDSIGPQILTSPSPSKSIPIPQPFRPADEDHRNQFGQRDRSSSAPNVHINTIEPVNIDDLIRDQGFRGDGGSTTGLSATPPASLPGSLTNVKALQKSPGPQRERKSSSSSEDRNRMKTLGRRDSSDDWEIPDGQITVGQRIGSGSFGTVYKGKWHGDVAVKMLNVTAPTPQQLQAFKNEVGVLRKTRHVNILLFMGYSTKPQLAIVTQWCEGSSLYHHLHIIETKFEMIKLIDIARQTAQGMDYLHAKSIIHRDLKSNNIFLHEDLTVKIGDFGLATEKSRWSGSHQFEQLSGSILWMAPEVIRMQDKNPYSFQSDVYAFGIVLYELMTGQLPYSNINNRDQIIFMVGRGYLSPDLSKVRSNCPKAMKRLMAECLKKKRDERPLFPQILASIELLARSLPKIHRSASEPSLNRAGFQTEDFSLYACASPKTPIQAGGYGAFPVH
Summary of the method: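 A375 (B-Raf V600E) cells are seeded overnight, then exposed to inhibitors for 3 h at 37 °C. Cells are fixed, permeabilized and blocked overnight. They are probed 1 h with anti-phospho-ERK antibody, then with HRP-linked reagent. The TMB substrate is read as optical density at 650 nm.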

[2] = target: T1, Serine/threonine-protein kinase B-raf; experiment: Inhibition of human B-Raf V600E mutant after 3 hrs
Summary of the method: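 Radiometric assay using 20 nM B-Raf V600E. It measures phosphorylation of a biotinylated surrogate peptide by ³³P-ATP in 50 mM HEPES pH 7.5 with 10 mM DTT and 50 mM MnCl₂ at 30 °C for 3 h. The reaction is stopped with 100 mM EDTA, captured 2 h on a streptavidin FlashPlate and scintillation-counted.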

[3] = target: T2, Receptor-type tyrosine-protein kinase FLT3 (Homo sapiens, UniProt P36888); experiment: Inhibition of FLT3
T2 sequence (P36888 whole entry): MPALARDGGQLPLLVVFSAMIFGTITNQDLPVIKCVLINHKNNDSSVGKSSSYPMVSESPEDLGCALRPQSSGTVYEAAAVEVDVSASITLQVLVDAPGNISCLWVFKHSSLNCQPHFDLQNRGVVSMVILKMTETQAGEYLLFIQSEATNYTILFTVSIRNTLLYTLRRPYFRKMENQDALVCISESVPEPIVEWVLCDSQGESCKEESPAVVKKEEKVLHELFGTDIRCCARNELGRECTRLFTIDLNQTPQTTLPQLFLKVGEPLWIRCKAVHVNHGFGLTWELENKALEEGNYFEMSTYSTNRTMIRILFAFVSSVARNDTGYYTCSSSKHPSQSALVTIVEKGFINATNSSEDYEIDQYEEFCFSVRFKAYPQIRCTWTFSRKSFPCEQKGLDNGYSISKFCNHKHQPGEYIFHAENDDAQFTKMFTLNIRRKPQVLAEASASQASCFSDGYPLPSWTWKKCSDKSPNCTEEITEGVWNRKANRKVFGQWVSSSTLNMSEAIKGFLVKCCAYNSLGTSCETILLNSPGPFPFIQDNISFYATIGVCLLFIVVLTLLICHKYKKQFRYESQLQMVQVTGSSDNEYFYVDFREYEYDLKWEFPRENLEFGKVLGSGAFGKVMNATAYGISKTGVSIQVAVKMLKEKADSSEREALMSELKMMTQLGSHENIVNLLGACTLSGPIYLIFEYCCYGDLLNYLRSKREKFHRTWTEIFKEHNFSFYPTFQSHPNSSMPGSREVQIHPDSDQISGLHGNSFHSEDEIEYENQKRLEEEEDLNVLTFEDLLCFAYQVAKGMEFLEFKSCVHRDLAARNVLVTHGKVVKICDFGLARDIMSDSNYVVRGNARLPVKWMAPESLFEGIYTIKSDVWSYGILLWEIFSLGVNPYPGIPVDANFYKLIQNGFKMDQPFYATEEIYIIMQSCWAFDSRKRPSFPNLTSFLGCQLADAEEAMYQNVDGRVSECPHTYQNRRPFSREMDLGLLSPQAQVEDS

[4] = target: Fibroblast growth factor receptor 1 (Homo sapiens, UniProt P11362); experiment: Inhibition of FGFR1
[5] = target: Mast/stem cell growth factor receptor Kit (Homo sapiens, UniProt P10721); experiment: Inhibition of KIT2
Sequence of Mast/stem cell growth factor receptor Kit (P10721 whole entry): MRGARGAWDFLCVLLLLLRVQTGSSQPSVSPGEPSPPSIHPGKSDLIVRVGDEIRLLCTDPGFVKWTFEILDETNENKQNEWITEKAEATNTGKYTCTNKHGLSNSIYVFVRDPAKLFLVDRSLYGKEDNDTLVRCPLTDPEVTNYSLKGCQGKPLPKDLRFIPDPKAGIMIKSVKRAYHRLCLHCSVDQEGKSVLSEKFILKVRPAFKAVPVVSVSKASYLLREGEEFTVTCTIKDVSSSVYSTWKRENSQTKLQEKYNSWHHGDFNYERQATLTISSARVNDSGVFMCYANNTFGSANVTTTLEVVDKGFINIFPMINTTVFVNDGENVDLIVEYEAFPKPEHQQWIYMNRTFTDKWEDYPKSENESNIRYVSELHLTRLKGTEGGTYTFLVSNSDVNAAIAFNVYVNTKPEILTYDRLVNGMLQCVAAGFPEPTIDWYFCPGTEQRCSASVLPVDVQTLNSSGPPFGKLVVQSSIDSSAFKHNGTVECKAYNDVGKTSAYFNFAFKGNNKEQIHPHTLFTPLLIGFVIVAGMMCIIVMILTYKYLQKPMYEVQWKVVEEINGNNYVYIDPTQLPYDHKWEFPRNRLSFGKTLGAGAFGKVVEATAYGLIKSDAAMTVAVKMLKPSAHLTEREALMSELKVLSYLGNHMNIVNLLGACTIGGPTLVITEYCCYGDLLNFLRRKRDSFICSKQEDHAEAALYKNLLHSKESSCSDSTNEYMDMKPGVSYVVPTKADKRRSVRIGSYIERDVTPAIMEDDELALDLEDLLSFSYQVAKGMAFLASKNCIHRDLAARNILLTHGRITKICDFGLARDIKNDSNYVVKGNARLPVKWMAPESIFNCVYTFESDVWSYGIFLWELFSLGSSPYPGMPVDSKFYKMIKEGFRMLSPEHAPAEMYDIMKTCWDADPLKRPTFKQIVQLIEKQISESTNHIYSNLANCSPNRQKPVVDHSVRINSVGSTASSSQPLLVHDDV

[6] = target: Macrophage colony-stimulating factor 1 receptor (Homo sapiens, UniProt P07333); experiment: Inhibition of CSF1R
Sequence of Macrophage colony-stimulating factor 1 receptor (P07333 whole entry): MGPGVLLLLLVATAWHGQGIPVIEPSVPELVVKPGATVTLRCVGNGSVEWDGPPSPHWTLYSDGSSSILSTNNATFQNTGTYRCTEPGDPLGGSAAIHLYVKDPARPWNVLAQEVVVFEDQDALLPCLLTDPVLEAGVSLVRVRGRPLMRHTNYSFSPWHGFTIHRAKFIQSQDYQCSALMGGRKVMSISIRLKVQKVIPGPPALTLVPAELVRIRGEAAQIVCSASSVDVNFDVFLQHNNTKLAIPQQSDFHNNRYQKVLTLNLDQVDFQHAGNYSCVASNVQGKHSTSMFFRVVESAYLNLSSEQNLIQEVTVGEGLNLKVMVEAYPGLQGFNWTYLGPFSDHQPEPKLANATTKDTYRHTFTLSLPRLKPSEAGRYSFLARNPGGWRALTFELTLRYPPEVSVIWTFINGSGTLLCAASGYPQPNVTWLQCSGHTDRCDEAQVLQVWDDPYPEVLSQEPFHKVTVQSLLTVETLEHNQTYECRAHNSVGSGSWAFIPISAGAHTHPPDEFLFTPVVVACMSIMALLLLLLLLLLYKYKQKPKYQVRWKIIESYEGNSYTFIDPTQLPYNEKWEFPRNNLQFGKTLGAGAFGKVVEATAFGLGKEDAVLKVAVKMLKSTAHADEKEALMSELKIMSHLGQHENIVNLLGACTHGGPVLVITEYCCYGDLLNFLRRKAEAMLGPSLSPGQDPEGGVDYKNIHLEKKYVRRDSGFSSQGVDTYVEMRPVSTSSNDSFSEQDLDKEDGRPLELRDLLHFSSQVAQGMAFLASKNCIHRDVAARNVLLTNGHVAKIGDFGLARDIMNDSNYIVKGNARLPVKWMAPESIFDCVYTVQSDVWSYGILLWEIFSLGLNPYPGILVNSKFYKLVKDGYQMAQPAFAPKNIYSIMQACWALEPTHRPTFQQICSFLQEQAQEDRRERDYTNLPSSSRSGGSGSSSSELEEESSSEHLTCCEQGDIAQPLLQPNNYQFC

[7] = target: RAC-beta serine/threonine-protein kinase (Homo sapiens, UniProt P31751); experiment: Inhibition of AKT2
Sequence of RAC-beta serine/threonine-protein kinase (P31751 whole entry): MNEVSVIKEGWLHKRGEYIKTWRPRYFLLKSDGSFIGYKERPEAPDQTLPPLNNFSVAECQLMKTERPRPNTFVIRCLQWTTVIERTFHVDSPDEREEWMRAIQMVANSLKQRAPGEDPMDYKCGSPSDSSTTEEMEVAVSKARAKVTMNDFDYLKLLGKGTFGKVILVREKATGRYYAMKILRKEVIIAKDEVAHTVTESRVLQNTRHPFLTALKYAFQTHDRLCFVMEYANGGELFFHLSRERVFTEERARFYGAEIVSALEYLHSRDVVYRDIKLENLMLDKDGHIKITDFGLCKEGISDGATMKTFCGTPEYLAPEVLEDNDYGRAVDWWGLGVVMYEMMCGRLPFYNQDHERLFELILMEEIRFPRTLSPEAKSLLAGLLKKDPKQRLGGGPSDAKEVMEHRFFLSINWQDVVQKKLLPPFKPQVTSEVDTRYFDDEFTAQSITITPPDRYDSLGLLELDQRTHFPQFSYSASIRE

[8] = target: Vascular endothelial growth factor receptor 2 (Homo sapiens, UniProt P35968); experiment: Inhibition of KDR
Sequence of Vascular endothelial growth factor receptor 2 (P35968 whole entry): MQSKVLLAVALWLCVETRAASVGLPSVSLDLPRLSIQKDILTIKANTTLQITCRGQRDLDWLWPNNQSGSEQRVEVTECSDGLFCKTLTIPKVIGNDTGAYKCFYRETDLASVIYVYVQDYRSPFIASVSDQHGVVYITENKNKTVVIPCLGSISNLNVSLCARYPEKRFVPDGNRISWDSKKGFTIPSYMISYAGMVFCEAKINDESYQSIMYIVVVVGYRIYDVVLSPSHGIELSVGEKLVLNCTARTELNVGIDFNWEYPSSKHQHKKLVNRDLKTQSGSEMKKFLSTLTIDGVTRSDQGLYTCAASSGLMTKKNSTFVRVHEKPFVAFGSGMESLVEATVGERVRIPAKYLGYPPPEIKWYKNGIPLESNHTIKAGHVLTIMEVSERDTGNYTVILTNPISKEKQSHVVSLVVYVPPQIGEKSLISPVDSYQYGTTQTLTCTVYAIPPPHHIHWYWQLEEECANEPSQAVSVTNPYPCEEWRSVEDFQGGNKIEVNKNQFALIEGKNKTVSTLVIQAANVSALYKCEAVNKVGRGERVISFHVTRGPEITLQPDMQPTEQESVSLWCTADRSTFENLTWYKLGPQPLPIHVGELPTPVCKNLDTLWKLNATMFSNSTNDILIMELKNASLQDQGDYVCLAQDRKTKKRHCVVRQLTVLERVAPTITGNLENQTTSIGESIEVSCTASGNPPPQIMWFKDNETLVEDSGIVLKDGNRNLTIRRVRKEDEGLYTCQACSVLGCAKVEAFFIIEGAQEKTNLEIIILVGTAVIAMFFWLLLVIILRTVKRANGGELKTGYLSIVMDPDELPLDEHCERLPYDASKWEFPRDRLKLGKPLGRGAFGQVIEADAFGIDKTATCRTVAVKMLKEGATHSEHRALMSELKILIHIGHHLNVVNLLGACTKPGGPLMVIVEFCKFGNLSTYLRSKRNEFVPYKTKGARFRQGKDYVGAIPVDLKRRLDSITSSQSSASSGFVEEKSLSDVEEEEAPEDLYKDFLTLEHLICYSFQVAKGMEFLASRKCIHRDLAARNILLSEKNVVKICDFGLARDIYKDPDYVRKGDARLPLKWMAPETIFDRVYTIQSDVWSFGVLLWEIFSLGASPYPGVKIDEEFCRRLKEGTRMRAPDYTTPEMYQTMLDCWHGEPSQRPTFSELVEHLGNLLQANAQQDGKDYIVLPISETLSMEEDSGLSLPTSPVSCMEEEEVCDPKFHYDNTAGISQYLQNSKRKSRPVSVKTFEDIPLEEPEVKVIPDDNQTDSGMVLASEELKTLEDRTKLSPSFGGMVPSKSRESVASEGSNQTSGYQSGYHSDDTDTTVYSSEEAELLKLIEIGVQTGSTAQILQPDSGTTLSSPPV

Homo sapiens = organism: Homo sapiens; experiment: Selectivity ratio of IC50 for wild type human B-Raf to IC50 for human B-Raf V600E mutant
[9] = target: Cyclin-dependent kinase 2 (Homo sapiens, UniProt P24941); experiment: Inhibition of CDK2
[10] = target: T3, Serine/threonine-protein kinase Chk1 (Homo sapiens, UniProt O14757); experiment: Inhibition of Chk1
T3 sequence (O14757 whole entry): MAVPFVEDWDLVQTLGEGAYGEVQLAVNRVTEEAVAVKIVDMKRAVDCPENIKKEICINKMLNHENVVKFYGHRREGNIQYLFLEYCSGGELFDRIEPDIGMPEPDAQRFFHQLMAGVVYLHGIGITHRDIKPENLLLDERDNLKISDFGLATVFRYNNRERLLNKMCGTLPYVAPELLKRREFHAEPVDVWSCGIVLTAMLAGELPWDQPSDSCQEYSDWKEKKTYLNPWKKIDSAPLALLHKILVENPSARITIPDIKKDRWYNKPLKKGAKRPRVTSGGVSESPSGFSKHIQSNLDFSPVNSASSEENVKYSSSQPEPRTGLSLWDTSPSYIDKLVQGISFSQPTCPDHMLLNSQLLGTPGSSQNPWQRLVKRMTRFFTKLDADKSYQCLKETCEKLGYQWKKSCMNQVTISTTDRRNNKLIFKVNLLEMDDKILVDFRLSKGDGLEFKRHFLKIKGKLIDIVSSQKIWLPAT

[11] = Inhibition of CK2
[12] = target: Serine/threonine-protein kinase Chk2 (Homo sapiens, UniProt O96017); experiment: Inhibition of Chk2
[13] = Inhibition of PKA
[14] = Inhibition of CAMK2
[15] = target: Tyrosine-protein kinase Lck (Homo sapiens) (UniProt P06239); experiment: Inhibition of LCK
[16] = target: Cyclin-dependent kinase 1 (Homo sapiens, UniProt P06493); experiment: Inhibition of CDK1
Sequence of Cyclin-dependent kinase 1 (P06493 whole entry): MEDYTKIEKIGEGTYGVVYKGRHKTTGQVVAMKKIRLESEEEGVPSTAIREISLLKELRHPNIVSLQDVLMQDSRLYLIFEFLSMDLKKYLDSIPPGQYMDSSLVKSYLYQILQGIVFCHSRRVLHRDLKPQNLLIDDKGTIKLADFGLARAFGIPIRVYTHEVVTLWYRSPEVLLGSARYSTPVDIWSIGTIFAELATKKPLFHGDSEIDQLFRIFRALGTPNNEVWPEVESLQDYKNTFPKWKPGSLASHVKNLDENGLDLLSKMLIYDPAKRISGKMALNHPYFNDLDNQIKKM

Row | pIC50 [1] | pIC50 [2] | SMILES | further results
1 | 5.96 | 8.10 | O=C(c1cc(-c2ccccc2)no1)N1N=C(c2cccnc2)CC1c1ccccc1O (configuration not stated) | 
2 |  | 6.67 | O=C(c1cc(-c2ccc(Cl)cc2)cs1)N1N=C(c2cccnc2)CC1c1ccccc1O (configuration not stated) | 
3 | 6.74 | 7.73 | O=C(c1ccc(-c2cccnc2)s1)N1N=C(c2cccnc2)CC1c1ccccc1O (configuration not stated) [listing 1 of 2 here] | 
4 | 6.34 | 7.81 | COc1ccc(-c2cc(C(=O)N3N=C(c4cccnc4)CC3c3ccccc3O)no2)cc1 (configuration not stated) | 
5 | 5.62 | 7.24 | Cc1ccc(-c2ccc(C(=O)N3N=C(c4cccnc4)CC3c3ccccc3O)o2)cc1 (configuration not stated) | 
6 | < 5.00 | 6.59 | O=C(c1cncc(-c2cccs2)c1)N1N=C(c2cccnc2)CC1c1ccccc1O (configuration not stated) | 
7 | 5.43 | 7.74 | COc1ccc(-c2ccc(C(=O)N3N=C(c4cccnc4)CC3c3ccccc3O)o2)cc1 (configuration not stated) | 
8 | 5.82 | 7.62 | O=C(c1cccs1)N1N=C(c2cccnc2)CC1c1ccccc1O (configuration not stated) | Ratio IC50 (Homo sapiens): < 2; pIC50 [3]: < 5.00; pIC50 [4]: < 5.00; pIC50 [5]: < 5.00; pIC50 [6]: < 5.00; pIC50 [7]: < 5.00; pIC50 [8]: < 5.00
9 |  | 6.81 | O=C(c1cccc(Oc2ccccc2)c1)N1N=C(c2cccnc2)CC1c1ccccc1O (configuration not stated) | 
10 | 6.22 | 8.07 | O=C(c1cc(-c2ccc3c(c2)OCO3)on1)N1N=C(c2cccnc2)CC1c1ccccc1O (configuration not stated) | 
11 | 5.85 | 8.10 | O=C(c1ccc(Br)o1)N1N=C(c2cccnc2)CC1c1ccccc1O (configuration not stated) | pIC50 [3]: < 5.00; pIC50 [4]: < 5.00; pIC50 [5]: < 5.00; pIC50 [6]: < 5.00; pIC50 [7]: < 5.00; pIC50 [8]: < 5.00
12 | 5.77 | 7.80 | O=C(c1ccc(-c2ccccc2)o1)N1N=C(c2cccnc2)CC1c1ccccc1O (configuration not stated) | 
13 |  | < 5.00 | O=C(c1ccccc1-c1ccc(F)cc1)N1N=C(c2cccnc2)CC1c1ccccc1O (configuration not stated) | 
14 | 6.09 | 8.10 | O=C(c1cc(-c2ccccc2)on1)N1N=C(c2cccnc2)CC1c1ccccc1O (configuration not stated) | 
15 | 6.55 | 7.82 | O=C(c1ccc(-c2cccnc2)s1)N1N=C(c2cccnc2)CC1c1ccccc1O (single isomer, unassigned; later eluting) | 
16 | 7.21 | 8.04 | O=C(c1cn2c(n1)sc1ccccc12)N1N=C(c2cccnc2)CC1c1ccccc1O (configuration not stated) | 
17 | 5.96 | 7.38 | O=C(c1ccc(-c2ccccc2)[nH]1)N1N=C(c2cccnc2)CC1c1ccccc1O (configuration not stated) | 
18 | 4.85 | 5.92 | O=C(c1ccc(-c2cccnc2)s1)N1N=C(c2cccnc2)CC1c1ccccc1O (single isomer, unassigned; early eluting) | 
19 | 6.03 | 8.09 | Cc1nc(-c2cccnc2)sc1C(=O)N1N=C(c2cccnc2)CC1c1ccccc1O (configuration not stated) | 
20 | 6.03 | 8.17 | COc1cccc(-c2cc(C(=O)N3N=C(c4cccnc4)CC3c3ccccc3O)no2)c1 (configuration not stated) | 
21 | 5.46 | 7.59 | CCOc1cccc2cc(C(=O)N3N=C(c4cccnc4)CC3c3ccccc3O)oc12 (configuration not stated) | pIC50 [3]: < 5.00; pIC50 [4]: < 5.00; pIC50 [5]: < 5.00; pIC50 [6]: < 5.00; pIC50 [7]: < 5.00; pIC50 [8]: < 5.00
22 |  | 6.85 | O=C(c1ccc(-c2ccc(Cl)cc2)s1)N1N=C(c2cccnc2)CC1c1ccccc1O (configuration not stated) | 
23 | 6.89 | 7.84 | O=C(c1cc(-c2ccccc2O)on1)N1N=C(c2cccnc2)CC1c1ccccc1O (configuration not stated) | 
24 | 5.89 | 7.42 | Cc1nc(-c2ccccc2)sc1C(=O)N1N=C(c2cccnc2)CC1c1ccccc1O (configuration not stated) | 
25 |  | < 5.00 | O=C(c1cccc2c(F)cccc12)N1N=C(c2cccnc2)CC1c1ccccc1O (configuration not stated) | 
26 | 6.01 | 8.25 | O=C(c1cc(-c2ccco2)on1)N1N=C(c2cccnc2)CC1c1ccccc1O (configuration not stated) | 

Further lines, the molecule ahead of its results:

Row | SMILES | pIC50 [1] | pIC50 [2] | further results
27 | O=C(c1cccc(-n2cnnn2)c1)N1N=C(c2cccnc2)CC1c1ccccc1O (configuration not stated) | < 5.00 | 7.55 | 
28 | Cc1nc(-c2cnccn2)sc1C(=O)N1N=C(c2cccnc2)CC1c1ccccc1O (configuration not stated) | 6.15 | 8.19 | 
29 | O=C(c1ccc[nH]1)N1N=C(c2cccnc2)CC1c1ccccc1O (configuration not stated) | 5.70 | 7.65 | pIC50 [3]: < 5.00; pIC50 [4]: < 5.00; pIC50 [5]: < 5.00; pIC50 [6]: < 5.00; pIC50 [7]: < 5.00; pIC50 [8]: < 5.00
30 | O=C(c1ccc(-c2cccnc2)s1)N1N=C(c2cccnc2)CC1c1ccccc1O (configuration not stated) [listing 2 of 2 here] |  |  | Ratio IC50 (Homo sapiens): < 2
31 | O=C(CC1CC1)N1N=C(c2cccnc2)CC1c1ccccc1O (configuration not stated) | 5.10 | 7.08 | 
32 | O=C(c1ccc(C(F)(F)F)c(F)c1)N1N=C(c2cccnc2)CC1c1ccccc1O (configuration not stated) |  | 6.18 | 
33 | O=S(=O)(c1ccc(-c2cccnc2)s1)N1N=C(c2cccnc2)CC1c1ccccc1O (configuration not stated) | < 5.00 | 5.70 | 
34 | O=C(c1cc(F)cc(C(F)(F)F)c1)N1N=C(c2cccnc2)CC1c1ccccc1O (configuration not stated) | 5.02 | 6.96 | 
35 | O=C(c1ccco1)N1N=C(c2cccnc2)CC1c1ccccc1O (configuration not stated) |  |  | pIC50 [9]: < 5.00; pIC50 [3]: < 5.00; pIC50 [10]: < 5.00; pIC50 [4]: < 5.00; pIC50 [11]: < 5.00; pIC50 [12]: < 5.00; pIC50 [13]: < 5.00; pIC50 [14]: < 5.00; pIC50 [5]: < 5.00; pIC50 [6]: < 5.00; pIC50 [15]: < 5.00; pIC50 [8]: < 5.00; pIC50 [16]: < 5.00
36 | O=C(c1ccc(F)c(C(F)(F)F)c1)N1N=C(c2cccnc2)CC1c1ccccc1O (configuration not stated) | 5.42 | 6.70 | 
37 | O=C(c1cc2c(s1)CCC2)N1N=C(c2cccnc2)CC1c1ccccc1O (configuration not stated) | 6.04 | 8.16 | 
38 | O=C(c1[nH]nc2c1CCC2)N1N=C(c2cccnc2)CC1c1ccccc1O (configuration not stated) | 6.46 | 8.15 | 
39 | O=C(c1ccc(F)cc1C(F)(F)F)N1N=C(c2cccnc2)CC1c1ccccc1O (configuration not stated) |  | < 5.00 | 
40 | O=C(c1ccc([N+](=O)[O-])o1)N1N=C(c2cccnc2)CC1c1ccccc1O (configuration not stated) |  | 6.89 | 
41 | O=C(c1cc(-c2ccc3c(c2)OCCO3)n[nH]1)N1N=C(c2cccnc2)CC1c1ccccc1O (configuration not stated) | 6.62 | 7.97 | 
42 | N#Cc1ccccc1S(=O)(=O)N1N=C(c2cccnc2)CC1c1ccccc1O (configuration not stated) |  | 6.35 | 
43 | O=C(c1cccc(-n2cccn2)c1)N1N=C(c2cccnc2)CC1c1ccccc1O (configuration not stated) | 5.06 | 7.38 | pIC50 [3]: < 5.00; pIC50 [4]: < 5.00; pIC50 [5]: < 5.00; pIC50 [6]: < 5.00; pIC50 [7]: < 5.00; pIC50 [8]: < 5.00
44 | O=C(c1cc(-c2cccs2)n[nH]1)N1N=C(c2cccnc2)CC1c1ccccc1O (configuration not stated) | 6.39 | 7.99 | 
45 | O=C(c1ccccc1Oc1ccccc1)N1N=C(c2cccnc2)CC1c1ccccc1O (configuration not stated) |  | < 5.00 | 
46 | O=C(c1cccc(C(F)(F)F)c1F)N1N=C(c2cccnc2)CC1c1ccccc1O (configuration not stated) |  | < 5.00 | 
